Experimental data reported in ChEMBL document CHEMBL4513216, “Probing the Open Global Health Chemical Diversity Library for Multistage-Active Starting Points for Next-Generation Antimalarials” (ACS Infect Dis, 2020).

Experiment: Toxicity liver stage against HepG2, at 10uM
Format: cell-based
Design: test concentration 10 uM, cell line HepG2-A16-CD81EGFP
Settings: human, HepG2-A16-CD81EGFP cells; read-out: INHIBITION
In short: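 Uninfected HepG2-A16-CD81EGFP cells, 3 × 10^3 per well, 1536-well, plated on prespotted compound at 10 μM final, parasite-free screening media added to match infected plates; puromycin 10 μM positive, DMSO 0.5% negative; run in parallel with 48 h PbLuc assay at 37 °C, 5% CO2; viability by CellTiter-Glo luminescence, normalized to controls.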

Point of comparison: `Cc1cnn(Cc2ccc(NC(=O)N3CCCCC3CO)cc2)c1` (stereo unspecified), cytotoxicity at 10 µM 56.1%. Against it:
- COc1cccc(-n2c(C)cc(C(=O)NCCCC(N)=O)c2C)c1 — lower, -11.9%
- CCOc1cccc(CNc2ccccc2Cl)c1O — lower, -2.52%
- O=C(O)C1c2nc[nH]c2CCN1Cc1ccc(-c2ccccc2)s1 (stereo unspecified) — lower, -9.35%
- Cc1noc(C)c1C(=O)NCC(c1ccsc1)N(C)C (stereo unspecified) — lower, -14.2%
- CNC(=O)CC1CCN(Cc2nc(-c3cccc(Cl)c3)oc2C)CC1 — lower, -9.75%
- CCOC(=O)NC(CNC(=O)c1ncccn1)CC(C)C (stereo unspecified) — lower, -4.92%
- CNC(=O)[C@@H]1C[C@@H](N)CN1c1nc(N2CCCC2)nc(C)c1C — lower, -7.82%
- Cc1nc[nH]c1CNC1CC(=O)N(CCc2cccc(Cl)c2)C1 (stereo unspecified) — lower, -135%
- O=C(O)c1ccccc1-n1cnc(CN2CCCCCC2)c1 — lower, -8.94%
- Oc1cccc(CN2C[C@@H]3CC[C@H]2CN(Cc2ccncc2)C3)c1 — lower, -131%
- COc1ccccc1OC1CN(C(=O)Cc2c(C)nc3ccccn23)C1 — lower, -2.27%
- CC(C)OC(=O)CN1N=C(C(=O)N2CCCC2)S(=O)(=O)c2ccccc21 — lower, -2.93%
- CC(=O)N[C@H]1CCO[C@@H](c2cccc(NC(=O)c3ccc(=O)[nH]n3)c2)C1 — lower, 4.46%
- O=C1NCCCc2[nH]c(C3CCCN(C(=O)C4CC4)C3)nc21 (stereo unspecified) — lower, 3.55%
- COCCN(C)CC1CCCN1S(=O)(=O)c1cc(C)oc1C (stereo unspecified) — lower, 0.729%
- Cc1nn(C)c(C)c1CC(=O)N1CCc2nnc(N(C)C)cc2C1 — lower, -7.63%
- Cc1cc(C)c2nc(CN3CCOC(CCO)C3)cc(O)c2c1 (stereo unspecified) — lower, -9.26%
- CS(=O)(=O)N1CC[C@]2(C[C@@H](OCC3CCC3)CO2)C1 — lower, -6.66%
- COc1ccccc1CC(=O)NS(=O)(=O)c1ccc(C(N)=O)cc1 — lower, -5.2%
- CCOC(=O)N1CCC2(CCCN(C3CCOCC3)C2=O)C1 (stereo unspecified) — lower, -133%
- CN(Cc1nc(Cc2cccc(C(F)(F)F)c2)no1)C(C1CC1)C1CC1 — lower, 0.92%
- CC1CN(Cc2cnn(C)c2)CCN1c1ccc2nncn2n1 (stereo unspecified) — lower, 2.69%
- N#Cc1ccc(NCC(=O)Nc2ncn(Cc3cccnc3)n2)cc1 — lower, 7.65%
- CN(C)c1nc(NCCc2cnccn2)ncc1F — lower, 5.56%
- Cc1ccc(C)c(Oc2ccc(CNC(=O)C3CCC(=O)N3)cn2)c1 (stereo unspecified) — lower, 5.98%
- COc1ncccc1CNC(=O)c1ccco1 — lower, -8.48%
- Cc1n[nH]c(C2CN(CC(=O)NCCC3=CCCCC3)CCO2)n1 (stereo unspecified) — lower, 12.9%
- Cc1cccc2nc(CNCc3cccc4c3OCCCO4)cn12 — lower, 20.8%
- Cc1nnc(C(C)Nc2cccc(COCCOC(C)C)c2)o1 (stereo unspecified) — lower, 2.29%
- CCOC1COC2(CCN(c3ncc(C)cn3)CC2)C1 (stereo unspecified) — lower, 7.21%
- O=C1CC(c2ccccc2)c2c(n3ccsc3nc2=O)N1 (stereo unspecified) — lower, -4.74%
- COc1ccc(F)cc1C(=O)N1CCn2c(nnc2C(F)(F)F)C1 — lower, -7.61%
- O=C(NCCC1=CCCCC1)NCc1nnc2n1CCC2 — lower, -5.6%
- COCC(=O)N1CCC(c2cc(-c3ccc(C)cc3)n[nH]2)C1 (stereo unspecified) — lower, -3.39%
- CCOC(=O)c1nc(COc2ccc(CC(N)=O)cc2)no1 — lower, -6.24%
- CCc1nc(C2CCCN2CC(=O)Nc2c(C)n[nH]c2C)no1 (stereo unspecified) — lower, -3.79%
- COc1ccc(Cl)cc1NC(=O)N(C)CC(O)COCCOC(C)C (stereo unspecified) — lower, 11.3%
- O=C(CC1CCCC1)Nc1ccc(-n2cc(Cl)cn2)nc1 — lower, -56.3%
- Cc1cc(C)cc(CN2CCN(C(=O)C3CCC3)[C@@H]3CS(=O)(=O)C[C@@H]32)c1 — lower, -1.38%
- O=C(CCc1ccco1)NS(=O)(=O)N1CCOc2ccccc21 — lower, 6.07%
- Cc1ccc(CN2Cc3nnn(C)c3C(COCc3ccccc3)C2)o1 (stereo unspecified) — lower, 5.44%
- O=C(N1CCCCC1)N1CCCC1c1nnc2n1CCNC2 (stereo unspecified) — lower, 13.6%
- O=C(CCNC(=O)NC1CC1)NCc1ccccc1 — lower, 8.12%
- CNC(=O)CN1CCOCC12CCN(C(=O)c1ccccc1)CC2 — lower, -82.2%
- O=C(c1ccc(C2CCCN2)s1)N1CCN2CCC1CC2 (stereo unspecified) — lower, -8.52%
